Legend:
Assay type in all cases: toxicity, cell-based
HEK-293T [1] = test: Multiplex assay against HEK293T; conditions: human;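 for Population Tubulin-Different-Phenotype (%): share of the cells with healthy nuclei that show this phenotype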
Outline: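 Compound was added to live cells that had been stained at seeding with Hoechst33342, BioTracker Green Microtubule Cytoskeleton Dye, MitoTracker Red and Annexin V Alexa Fluor 680, and imaging followed on a CQ1 microscope at 37°C and 5% CO2. CellPathfinder machine-learning gating divided cells into Hoechst high-intensity objects or normal cells, normal cells into healthy, pyknosed or fragmented nuclei, and pyknosed cells into mitotic or apoptotic. Tubulin, mitochondrial-mass and membrane-permeability phenotypes are per cents of healthy-nucleus cells.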

HEK-293T [2] = test: Incucyte cell viability with HEK293T; conditions: human, 10 µM, compound concentration 10 uM; note: filed as whole numbers so only -1 and 0 and 1 occur
Fibroblast = test: Incucyte cell viability with human fibroblast; conditions: 10 µM, compound concentration 10 uM; note: filed as whole numbers so only -1 and 0 and 1 occur
[3] = 12 h, 1 µM, compound concentration 1 uM, replicate 1
[4] = 12 h, 1 µM, compound concentration 1 uM, replicate 2
[5] = 12 h, 10 µM, compound concentration 10 uM, replicate 1
[6] = 12 h, 10 µM, compound concentration 10 uM, replicate 2
[7] = 24 h, 1 µM, compound concentration 1 uM, replicate 1
[8] = 24 h, 1 µM, compound concentration 1 uM, replicate 2
[9] = 24 h, 10 µM, compound concentration 10 uM, replicate 1
[10] = 24 h, 10 µM, compound concentration 10 uM, replicate 2
[11] = 6 h, replicate number 1, timepoint 6 hours
[12] = 12 h, replicate number 1, timepoint 12 hours
[13] = 18 h, replicate number 1, timepoint 18 hours
[14] = 24 h, replicate number 1, timepoint 24 hours

Structure (SMILES): Cl.Cl.NC1(c2ccc(-c3nc4ccn5c(=O)[nH]nc5c4cc3-c3ccccc3)cc2)CCC1
- Population Apoptotic (%) (HEK-293T [1]; [3]): 25%
- Population Fragmented Nuclei (%) (HEK-293T [1]; [3]): 19%
- Population Healthy Nuclei (%) (HEK-293T [1]; [3]): 63%
- Population Hoechst High Intensity Objects (%) (HEK-293T [1]; [3]): 20%
- Population Membrane Permeable-Phenotype (%) (HEK-293T [1]; [3]): 13%
- Population Mitochondria Different-Phenotype (%) (HEK-293T [1]; [3]): 10%
- Population Mitotic Cells (%) (HEK-293T [1]; [3]): 74%
- Population Normal (%) (HEK-293T [1]; [3]): 79%
- Population Pyknosed Nuclei (%) (HEK-293T [1]; [3]): 17%
- Population Tubulin-Different-Phenotype (%) (HEK-293T [1]; [3]): 15%
- Total Cell Count (HEK-293T [1]; [3]): 657
- Population Apoptotic (%) (HEK-293T [1]; [4]): 11%
- Population Fragmented Nuclei (%) (HEK-293T [1]; [4]): 8%
- Population Healthy Nuclei (%) (HEK-293T [1]; [4]): 85%
- Population Hoechst High Intensity Objects (%) (HEK-293T [1]; [4]): 5%
- Population Membrane Permeable-Phenotype (%) (HEK-293T [1]; [4]): 6%
- Population Mitochondria Different-Phenotype (%) (HEK-293T [1]; [4]): 20%
- Population Mitotic Cells (%) (HEK-293T [1]; [4]): 88%
- Population Normal (%) (HEK-293T [1]; [4]): 94%
- Population Pyknosed Nuclei (%) (HEK-293T [1]; [4]): 6%
- Population Tubulin-Different-Phenotype (%) (HEK-293T [1]; [4]): 34%
- Total Cell Count (HEK-293T [1]; [4]): 1341
- Population Apoptotic (%) (HEK-293T [1]; [5]): 31%
- Population Fragmented Nuclei (%) (HEK-293T [1]; [5]): 27%
- Population Healthy Nuclei (%) (HEK-293T [1]; [5]): 30%
- Population Hoechst High Intensity Objects (%) (HEK-293T [1]; [5]): 56%
- Population Membrane Permeable-Phenotype (%) (HEK-293T [1]; [5]): 18%
- Population Mitochondria Different-Phenotype (%) (HEK-293T [1]; [5]): 27%
- Population Mitotic Cells (%) (HEK-293T [1]; [5]): 68%
- Population Normal (%) (HEK-293T [1]; [5]): 43%
- Population Pyknosed Nuclei (%) (HEK-293T [1]; [5]): 42%
- Population Tubulin-Different-Phenotype (%) (HEK-293T [1]; [5]): 43%
- Total Cell Count (HEK-293T [1]; [5]): 496
- Population Apoptotic (%) (HEK-293T [1]; [6]): 14%
- Population Fragmented Nuclei (%) (HEK-293T [1]; [6]): 5%
- Population Healthy Nuclei (%) (HEK-293T [1]; [6]): 71%
- Population Hoechst High Intensity Objects (%) (HEK-293T [1]; [6]): 65%
- Population Membrane Permeable-Phenotype (%) (HEK-293T [1]; [6]): 23%
- Population Mitochondria Different-Phenotype (%) (HEK-293T [1]; [6]): 25%
- Population Mitotic Cells (%) (HEK-293T [1]; [6]): 85%
- Population Normal (%) (HEK-293T [1]; [6]): 34%
- Population Pyknosed Nuclei (%) (HEK-293T [1]; [6]): 22%
- Population Tubulin-Different-Phenotype (%) (HEK-293T [1]; [6]): 82%
- Total Cell Count (HEK-293T [1]; [6]): 798
- Population Apoptotic (%) (HEK-293T [1]; [7]): 23%
- Population Fragmented Nuclei (%) (HEK-293T [1]; [7]): 20%
- Population Healthy Nuclei (%) (HEK-293T [1]; [7]): 68%
- Population Hoechst High Intensity Objects (%) (HEK-293T [1]; [7]): 17%
- Population Membrane Permeable-Phenotype (%) (HEK-293T [1]; [7]): 18%
- Population Mitochondria Different-Phenotype (%) (HEK-293T [1]; [7]): 8%
- Population Mitotic Cells (%) (HEK-293T [1]; [7]): 76%
- Population Normal (%) (HEK-293T [1]; [7]): 82%
- Population Pyknosed Nuclei (%) (HEK-293T [1]; [7]): 10%
- Population Tubulin-Different-Phenotype (%) (HEK-293T [1]; [7]): 38%
- Total Cell Count (HEK-293T [1]; [7]): 645
- Population Apoptotic (%) (HEK-293T [1]; [8]): 8%
- Population Fragmented Nuclei (%) (HEK-293T [1]; [8]): 23%
- Population Healthy Nuclei (%) (HEK-293T [1]; [8]): 73%
- Population Hoechst High Intensity Objects (%) (HEK-293T [1]; [8]): 7%
- Population Membrane Permeable-Phenotype (%) (HEK-293T [1]; [8]): 14%
- Population Mitochondria Different-Phenotype (%) (HEK-293T [1]; [8]): 4%
- Population Mitotic Cells (%) (HEK-293T [1]; [8]): 91%
- Population Normal (%) (HEK-293T [1]; [8]): 92%
- Population Pyknosed Nuclei (%) (HEK-293T [1]; [8]): 3%
- Population Tubulin-Different-Phenotype (%) (HEK-293T [1]; [8]): 46%
- Total Cell Count (HEK-293T [1]; [8]): 2029
- Population Apoptotic (%) (HEK-293T [1]; [9]): 41%
- Population Fragmented Nuclei (%) (HEK-293T [1]; [9]): 40%
- Population Healthy Nuclei (%) (HEK-293T [1]; [9]): 21%
- Population Hoechst High Intensity Objects (%) (HEK-293T [1]; [9]): 63%
- Population Membrane Permeable-Phenotype (%) (HEK-293T [1]; [9]): 23%
- Population Mitochondria Different-Phenotype (%) (HEK-293T [1]; [9]): 38%
- Population Mitotic Cells (%) (HEK-293T [1]; [9]): 58%
- Population Normal (%) (HEK-293T [1]; [9]): 36%
- Population Pyknosed Nuclei (%) (HEK-293T [1]; [9]): 38%
- Population Tubulin-Different-Phenotype (%) (HEK-293T [1]; [9]): 41%
- Total Cell Count (HEK-293T [1]; [9]): 436
- Population Apoptotic (%) (HEK-293T [1]; [10]): 12%
- Population Fragmented Nuclei (%) (HEK-293T [1]; [10]): 7%
- Population Healthy Nuclei (%) (HEK-293T [1]; [10]): 53%
- Population Hoechst High Intensity Objects (%) (HEK-293T [1]; [10]): 69%
- Population Membrane Permeable-Phenotype (%) (HEK-293T [1]; [10]): 29%
- Population Mitochondria Different-Phenotype (%) (HEK-293T [1]; [10]): 20%
- Population Mitotic Cells (%) (HEK-293T [1]; [10]): 88%
- Population Normal (%) (HEK-293T [1]; [10]): 30%
- Population Pyknosed Nuclei (%) (HEK-293T [1]; [10]): 39%
- Population Tubulin-Different-Phenotype (%) (HEK-293T [1]; [10]): 92%
- Total Cell Count (HEK-293T [1]; [10]): 837
- Growth Rate (HEK-293T [2]; [11]): 0
- Growth Rate (HEK-293T [2]; [12]): 0
- Growth Rate (HEK-293T [2]; [13]): 0
- Growth Rate (HEK-293T [2]; [14]): 0
- Growth Rate (Fibroblast; [11]): 0
- Growth Rate (Fibroblast; [12]): 0
- Growth Rate (Fibroblast; [13]): 0
- Growth Rate (Fibroblast; [14]): 0
